The values that follow come from ChEMBL document CHEMBL1129385, “Aspartic acid conjugates of 2-(3,4-dichlorophenyl)-N-methyl-N-[(1S)-1(3-aminophenyl)-2-(1-pyrrolidi nyl) ethyl]acetamide: kappa opioid receptor agonists with limited access to the central nervous system” (J Med Chem, 1996).

Each structure is given as a SMILES string.

One experiment is filed under the species Cavia porcellus. The experiment in a line: Compound was tested for their agoinst potencies on the electrically stimulated Guinea pig ileal longitudinal muscle preparation. The format is functional. The following applies: Muscle tissue.
In experiment [1] the test system is Mus musculus. The experiment in a line: Compound was evaluated for Antinociceptive potencies in mice for in vivo activity Mouse abdominal stretch assay by icv administration. The format is functional. The following applies: Abdomen, central.
The test system of experiment [2] is Mus musculus. In words: Compound was evaluated for Antinociceptive potencies in mice for in vivo activity in mouse tail-flick by icv administration. The format is functional. The conditions noted are these: central.
In experiment [3] the test system is Mus musculus. In words: Compound was evaluated for Antinociceptive potencies in mice for in vivo activity in mouse tail-flick by iv administration. Type of experiment: functional.
Experiment [4] is filed under the species Mus musculus. In words: Compound was tested for their agoinst potencies on the electrically stimulated mouse vas deferens. Type of experiment: functional.
The subject of experiment [5] is Mus musculus. In words: Peak time for Antinociception Tail-flick(min) by icv administration in mice. Type of experiment: functional.
For experiment [6], the system named is Mus musculus. The experiment in a line: Peak time for Antinociception Tail-flick(min) by iv administration in mice. Type of experiment: functional.
Experiment [7] relates to Mus musculus. In words: Peak time for Antinociception writhing(min) by icv administration in mice. Type of experiment: functional.
For experiment [8], the system named is Mus musculus. The experiment in a line: Peak time for Antinociception writhing(min) by iv administration in mice. Type of experiment: functional.
The target of another experiment is Mu-type opioid receptor (Cavia porcellus, UniProt P97266). The experiment in a line: Compound was tested for the binding affinity and selectivity by competitive inhibition of radioligands on opioid Mu receptor in guinea pig brain membranes. Type of experiment: cell membranes, Membrane. In a few lines:
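Competition binding in guinea pig brain membranes for μ opioid sites against 2 nM [³H]DAMGO, using a modified Werling method. Ki values are arithmetic means of three experiments.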

The target of experiment [9] is T1, Kappa-type opioid receptor (Cavia porcellus, UniProt P41144). The experiment in a line: Compound was tested for the binding affinity and selectivity by competitive inhibition of radioligands on Opioid receptor kappa 1 in guinea pig brain membranes. Type of experiment: cell membranes, Membrane. In a few lines: (§1)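 Competition binding in guinea pig brain membranes for κ opioid sites against 1 nM [³H]U69,593, using a modified Werling method. Ki values are arithmetic means of three experiments.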

The subject of experiment [10] is Mus musculus. In words: Compound was evaluated for Antinociceptive potencies in mice for in vivo activity in Analgesic activity in the second phase of the mouse formalin assay by iv administration. The format is functional.
For experiment [11], the target named is T1, Kappa-type opioid receptor. In words: Compound was tested for the binding affinity and selectivity by competitive inhibition of radioligands on opioid kappa receptor in guinea pig brain membranes. Type of experiment: cell membranes, Membrane. In a few lines: as §1

Take `CN(C(=O)Cc1ccc(Cl)c(Cl)c1)[C@H](CN1CCCC1)c1cccc(NC(=O)C[C@H](N)C(=O)O)c1`: the IC50 was 0.55 nM in the experiment filed under Cavia porcellus and 6.36 nM in the experiment listed under Mus musculus [4]. The results for the ED50 with Mus musculus [1], in the experiment on Mus musculus [2] and in the experiment with Mus musculus [3] were 0.011 µmol/kg, 0.502 µmol/kg and 5.12 µmol/kg, respectively. Besides, the Time in the experiment with Mus musculus [5] came out at 30 min; in the experiment on Mus musculus [6], 30 min; in the experiment on Mus musculus [7], 30 min; with Mus musculus [8] it was 10 min.
Take `CN(C(=O)Cc1ccc(Cl)c(Cl)c1)[C@H](CN1CCCC1)c1cccc(NC(=O)[C@H](N)CC(=O)O)c1`: the IC50 in the experiment filed under Cavia porcellus came to 4.59 nM; in the experiment listed under Mus musculus [4], 4.06 nM. For the same compound, the results for the ED50 with Mus musculus [1] and with Mus musculus [10] were 0.046 µmol/kg and 1.05 µmol/kg, respectively. The Ki at Mu-type opioid receptor was determined as 280 nM; in experiment [9], 1.2 nM. The Time with Mus musculus [7] and in the experiment on Mus musculus [8] was 10 min throughout.
For `CN(C(=O)Cc1ccc(Cl)c(Cl)c1)[C@H](CN1CCCC1)c1cccc(NC(=O)[C@@H](N)CC(=O)O)c1`, the IC50 was 0.84 nM in the experiment listed under Cavia porcellus and 2.49 nM in the experiment filed under Mus musculus [4]. Moreover, the ED50 is 0.0068 µmol/kg with Mus musculus [1], 0.335 µmol/kg in the experiment with Mus musculus [2], 0.85 µmol/kg in the experiment on Mus musculus [3] and 0.01 µmol/kg in the experiment on Mus musculus [10]. Also, the Ki on Mu-type opioid receptor amounted to 462 nM; in experiment [11], 0.34 nM. Besides, the Time with Mus musculus [5] was 30 min; in the experiment on Mus musculus [6], 20 min; in the experiment on Mus musculus [7], 10 min; with Mus musculus [8], 10 min.
